# Published values pooled from the literature.
# Compare with care: the assays were run in different laboratories.
# Target: NT-3 growth factor receptor (NTRK3, Homo sapiens, UniProt Q16288)
Compound,assay,conditions,quantity,value
Cn1cc(-c2cccc(N3CCc4c(sc5c4CC(C)(C)C5)C3=O)c2CO)cc(Nc2ccncn2)c1=O,"enzyme activity, inhibitor",1 µM,inhibition,-8%
C#Cc1n[nH]c2c(-c3cn([C@@H](C)c4ccccc4)c(=O)[nH]c3=O)cc(F)cc12,"enzyme activity, inhibitor",0.1 µM,inhibition,11.4%
Cn1cncc1[C@@](O)(COc1ccc(C#N)cc1-c1ccc(OC(F)(F)F)cc1)c1ccc(C#N)cc1,"cell-free assay, competition with immobilised ligand",1 µM,remaining binding,99%
COc1ncccc1-c1cnn2ccc(N3CCN(C(=O)OC(C)C)CC3)nc12,"binding, competition with immobilised ligand",1 µM,remaining binding,50%
C#Cc1n[nH]c2c(-c3cn(C(C)c4ccccn4)c(=O)[nH]c3=O)cc(F)cc12 (centres unmarked),"enzyme activity, inhibitor",1 µM,inhibition,12.3%
N#CC1(c2ccccn2)CCN(Cc2cc(C(=O)O)c(=O)n3ccccc23)CC1,"cell-free assay, competition with immobilised ligand",1 µM,remaining binding,70%
Cc1nn(C)cc1-c1nc2c(N3CCN(Cc4ccc(Cl)cc4)CC3)c(Cl)cnc2[nH]1,"binding, competition with immobilised ligand",1 µM,remaining binding,57%
O=c1[nH]c2ccccc2n1C1CCN(Cc2ccc(-c3[nH]c4cc5ncnc5cc4nc3-c3ccccc3)cc2)CC1,cell-free assay,0.5 µM,remaining signal,116%
Nc1ncc(-c2nc(N3CCOCC3)nc(N3CCOCC3)n2)c(C(F)F)n1,"cell-free assay, competition with immobilised ligand",10 µM,remaining binding,87%
CC(C)(C)c1cc(C=C(C#N)C#N)cc(Br)c1O,"enzyme activity, inhibitor",0.5 µM,remaining activity,104%
Cn1cc(-c2cc(F)cc(N3CCn4c(cc5c4CCCC5)C3=O)c2CO)cc(Nc2ccc(N3CCN(C4COC4)CC3)cn2)c1=O,"enzyme activity, inhibitor",0.1 µM,inhibition,15%
